Source: PubChem
Rows were chosen to be rich in hits. Some 1.2% of all compounds tested hit in one or more screens of this group.
MsrA inhibitor: inhibits bovine methionine sulfoxide reductase A. purified bovine MsrA, absorbance read-out. inhibition, % at 15.5 µM. hit rate 0.75% among 360,000. AID 651718; in the data active means inhibition above about 4.5%
MsrA act: bovine methionine sulfoxide reductase A activation; purified bovine MsrA, absorbance read-out; activation, % at 10.6 µM; hit rate 0.3% among 360,000; AID 602163; in the data active means activation above about 7.5%
procasp7 counter: counter-screen for procaspase-3 activators: activators of human procaspase-7; hit rate 0.093% among 330,000; P55210; recombinant procaspase-7, Ac-DEVD-pNA absorbance 405 nm; D23A/D198A/D206A triple mutant, cannot self-cleave; scale: DMSO 0, 5 µM enzyme 100; AID 463210; activation, % at 8.5 µM;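 active means percent activation above the screen-wide mean plus 3 SD, cut at about 25% in these data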
Target sequence (P55210 whole entry D23A/D198A/D206A): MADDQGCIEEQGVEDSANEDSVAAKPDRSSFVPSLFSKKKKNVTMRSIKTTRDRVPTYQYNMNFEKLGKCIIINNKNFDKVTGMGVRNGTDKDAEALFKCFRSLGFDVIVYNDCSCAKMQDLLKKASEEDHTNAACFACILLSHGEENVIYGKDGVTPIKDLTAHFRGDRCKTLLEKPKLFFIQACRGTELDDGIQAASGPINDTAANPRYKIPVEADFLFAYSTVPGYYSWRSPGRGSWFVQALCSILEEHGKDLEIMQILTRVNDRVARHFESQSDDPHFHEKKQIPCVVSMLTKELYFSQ
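Assay system: Uncleavable procaspase-7 mutant enzyme / Input: 2 µM procaspase-7 mutant as dispensed / Dosing: single nominal 8.5 µM compound dose, 0.8% DMSO final / Timing: 1 h enzyme–compound preincubation and 2 h substrate reaction, both 25 °C / Detection: p-Nitroaniline absorbance at 405 nm, read at 0 and 120 min / Replication: singlicate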
Bfl-1 A1 inh: inhibitors of the anti-apoptotic protein A1, read as caspase activation | hit rate 0.066% among 330,000 | MEF A1-2A-BIM cells, Caspase-Glo 3/7 luminescence, 3 h; percent of clofoctol response, vehicle zero | AID 2462 | caspase activation, % (test concentration not listed);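 active means over half of replicate activation scores above 10%, or exactly half above 10 with the replicate mean above 10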
proCasp3 act: activators of human procaspase-3; recombinant procaspase-3 D3A, Ac-DEVD-pNA absorbance 405 nm; activation, % at 8.5 µM; hit rate 0.11% among 330,000; AID 463141;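 active means activation above the mean of all tested compounds plus 3 SD, cut at about 21% in these data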
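Assay system: Autoprocessing-dead procaspase-3 D3A mutant enzyme; also added: Ac-DEVD-pNA; doses: one concentration, 8.5 µM nominal, 0.8% DMSO; times: 1 h compound preincubation, 2 h substrate hydrolysis at 25 °C; technique: 405 nm absorbance of p-nitroaniline, reads at 0 and 120 min; measure: % activation between DMSO and enzyme-spiked controls; repeats: single replicate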
MsrA act confirm: confirmation of bovine methionine sulfoxide reductase A activators | shares compounds with MsrA act | purified bovine MsrA, absorbance read-out | hit rate 12% among 1,000 | activation, % at 10.6 µM; in the data active means activation above about 4%;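 further: enzyme coupled to thioredoxin and thioredoxin reductase with NADPH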
Hits are given with their value; - = inactive; . = no result shown; ! = repeats disagree.

SMILES	MsrA inhibitor	MsrA act	procasp7 counter	Bfl-1 A1 inh	proCasp3 act	MsrA act confirm
S=c1[nH]c(-c2ccccc2)cs1	-	-	-	-	-	.
Cc1c(C)n(CCc2ccccc2)c2ncnc(NCCO)c12	-	10.0	-	-	-	-
CN(C)CCNC(=O)c1cccc(-c2cnc3c(NC=O)cc(-c4cc(F)c(F)c(F)c4)cn23)c1	-	8.0	.	.	.	-
COc1ccccc1CNC(=O)C(CCSC)NC(=O)C1CCC(C)CC1 (configuration not stated)	-	9.0	-	-	-	-
Cc1cc(=O)c2c(o1)C(=O)c1occc1C2=O	-	-	.	.	.	.
CCN(/N=C/c1ccc(Cl)cc1)c1cc(=O)n(C)c(=O)[nH]1	-	-	-	-	-	.
Fc1ccc(-c2csc(=S)[nH]2)cc1	-	8.0	-	-	-	-
COc1ccc([C@H]2CC(=O)C=C(/C=C/c3ccc(C(F)(F)F)cc3)C2)cc1	-	-	-	-	-	.
NNC(=O)c1oc2nc(-c3ccco3)cc(-c3ccco3)c2c1N	-	8.2	-	-	-	-
CC(C)Cc1c(O)nc(SCC(=O)N2CCCCCC2)[nH]c1=O	-	22	-	-	-	-
CC(c1nnnn1C1CCCCC1)N(Cc1ccccc1)Cc1cccnc1 (configuration not stated)	-	11	-	-	-	-
COc1ccc(-c2[nH]ncc2/C=N\NC(=O)c2cccs2)cc1OC	-	-	.	-	.	.
CN(C)CCCNc1nc(N)c([N+](=O)[O-])c(NCCO)n1	-	-	-	-	-	.
CCC(=O)N1CCc2cc(Br)cc(S(=O)(=O)CCC(=O)NCc3ccco3)c21	.	14	-	-	-	-
COc1ccc2ccccc2c1/C=N/NC(=O)c1cccc(C)c1	-	9.4	-	-	-	-
COC(=O)Cc1[nH]nc2c1C(c1c[nH]c3ccccc13)C(C#N)=C(N)O2 (configuration not stated)	-	12	-	-	-	-
O=C(COC(=O)c1ccc([N+](=O)[O-])o1)NCc1ccc(F)cc1	-	-	-	-	-	.
CCc1c(Cc2cccc(F)c2)ncn1CCc1ccccc1OC	-	.	.	.	.	.
O=C(COC(=O)c1ccc([N+](=O)[O-])s1)NNC(=O)c1ccccc1	.	22	-	-	-	9.0
OC(COc1ccc2ccccc2c1Br)Cn1ccnc1 (configuration not stated)	-	-	-	-	-	.
S=C1NC2(CCCCCC2)N=C1c1ccccc1	-	-	-	-	-	.
COc1ccc(N2CCN(C(=O)c3cc(-c4ccc(F)cc4)[nH]c3C)CC2)cc1	-	-	.	-	.	.
COc1ccc(C(=O)/C(C#N)=N/Nc2ccccc2[N+](=O)[O-])cc1	-	-	-	-	-	.
CCc1c(-c2cccc(Br)c2)ncn1CCc1ccccc1OC	-	.	.	.	.	.
CC(NC(=O)COC(=O)c1ccc([N+](=O)[O-])s1)c1ccccc1 (configuration not stated)	-	-	-	-	-	.
SMILES	MsrA inhibitor	MsrA act	procasp7 counter	Bfl-1 A1 inh	proCasp3 act	MsrA act confirm
Cc1cc2c(c(C)c1CCO)C(=O)[C@H](C)C2	-	-	-	.	-	.
CCc1nnc(NC(=O)CSc2nc(C)c3c(c2C#N)CCCC3)s1	.	15	-	-	-	-
CCCN1CCN(C(=O)c2noc3c2COc2ccc(C)cc2-3)CC1	-	8.0	-	-	-	-
O=C(N/N=C/c1ccc([N+](=O)[O-])s1)c1cccc(Br)c1	-	8.7	-	-	-	6.6
COc1ccc(/C=C/C(=O)NCCCNC(=O)/C=C/c2ccc(OC)c(OC)c2)cc1OC	-	-	-	-	-	.
O=C(c1cc(Cl)c(=O)n(Cc2ccccc2)c1)N1CCOCC1	-	9.2	-	-	-	-
CN1C[C@@H]2[C@@H]3C(=O)N(Cc4ccccc4)C(=O)[C@@H]3[C@](Cc3ccccc3)(C1=O)N2C(=O)c1ccc(C(C)(C)C)cc1	-	8.8	.	.	.	-
NN=C1c2ccccc2C(=O)C1C(=O)C(c1ccccc1)c1ccccc1 (configuration not stated)	-	-	.	.	.	.
O=C(COC(=O)c1ccc([N+](=O)[O-])s1)NCCc1ccccc1	.	26	-	-	-	16
